Experimental data as given in publication PMC8277681 (Molecular imaging and biology, 2021).

Biological target: mGluR2 (Rattus norvegicus, UniProt P31421)
Experiment: PET imaging of brain uptake and blocking in rats
Assay type: in vivo, Sprague Dawley rats
Conditions: blocker 4 mg/kg i.v. 10 min before [18F]8, 1–10 min time window
In short: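 Male Sprague Dawley rats (275–400 g) under isoflurane/nitrous oxide (1.0–1.5% isoflurane), tail vein catheterized. Dynamic 60-min PET started at i.v. injection of the 18F radioligand (20–41 MBq). Unlabeled blocker in saline with 10% ethanol and 10% Tween 20 was given 4 mg/kg i.v. 10 min before the radioligand. Percent change in regional brain uptake versus baseline scans was taken at 1–10 min.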

Sequence of mGluR2 (P31421 19-872): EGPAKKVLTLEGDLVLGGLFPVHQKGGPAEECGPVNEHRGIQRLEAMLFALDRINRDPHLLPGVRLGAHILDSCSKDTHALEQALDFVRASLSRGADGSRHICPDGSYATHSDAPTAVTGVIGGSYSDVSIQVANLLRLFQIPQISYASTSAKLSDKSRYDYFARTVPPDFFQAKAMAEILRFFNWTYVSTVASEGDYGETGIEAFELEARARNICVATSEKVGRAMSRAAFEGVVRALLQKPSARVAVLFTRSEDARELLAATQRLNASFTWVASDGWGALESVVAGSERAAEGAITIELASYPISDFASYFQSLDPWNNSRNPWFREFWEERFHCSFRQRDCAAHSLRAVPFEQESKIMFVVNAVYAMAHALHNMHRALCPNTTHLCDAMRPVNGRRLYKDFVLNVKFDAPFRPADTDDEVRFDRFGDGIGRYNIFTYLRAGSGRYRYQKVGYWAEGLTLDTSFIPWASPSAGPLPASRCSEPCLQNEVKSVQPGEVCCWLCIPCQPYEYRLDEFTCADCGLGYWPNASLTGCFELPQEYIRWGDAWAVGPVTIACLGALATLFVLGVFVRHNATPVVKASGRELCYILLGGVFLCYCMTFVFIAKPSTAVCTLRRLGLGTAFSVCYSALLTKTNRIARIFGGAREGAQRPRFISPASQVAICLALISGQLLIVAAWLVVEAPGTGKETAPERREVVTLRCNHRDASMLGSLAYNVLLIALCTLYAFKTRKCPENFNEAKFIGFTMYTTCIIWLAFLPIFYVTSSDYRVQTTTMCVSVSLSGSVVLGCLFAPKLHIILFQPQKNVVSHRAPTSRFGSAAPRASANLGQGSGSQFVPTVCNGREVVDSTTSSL

decrease of [18F]8 uptake in cerebellum (blocking effect): 18.8%
Structure (SMILES): Fc1ccc(N2CCN(Cc3ccn4c(CC5CC5)nnc4c3C(F)(F)F)CC2)c(F)c1 [compound 8, 8-trifluoromethyl-3-cyclopropylmethyl-7-[(4-(2,4-difluorophenyl)-1-piperazinyl)methyl]-1,2,4-triazolo[4,3-a]pyridine]
